≈ marks a conversion by molar mass, not a printed value.
Assays:
Assay type in all cases: functional
Candida [1] = assay: In vitro antifungal activity against candida Spp (Candida glabrata, Candida krusei) at pH 5.8,(percent of resistant species at 256 ug/mL)
Procedure, shortened: (§1)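 Broth serial-dilution test in Sabouraud broth at pH 7.2 or 5.8, against 3 fresh clinical non-albicans isolates (two C. glabrata, one C. krusei). Inocula were 10³/mL, pre-grown 18 h at 37 °C. Compound was twofold-diluted over 0.25–256 µg/mL and read at 24 h, 37 °C for visible growth.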

Candida albicans [2] = assay: In vitro antifungal activity against 40 strains at pH 7.2 minimum inhibitory concentration
Procedure, shortened: (§2)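 Inocula were 10³/mL, pre-grown 18 h at 37 °C. MIC is the lowest concentration with no visible growth versus a DMSO/water blank at 24 h, 37 °C. The mean MIC is ΣMICi over the total strain number; MIC50/MIC90 cover 50%/90% of strains.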

Candida [3] = assay: Tested in vitro for antifungal activity against candida Spp (Candida glabrata, Candida krusei) at pH 7.2 (percent of resistant species at 256 ug/mL); procedure, shortened: as §1
Candida albicans [4] = assay: In vitro antifungal activity against 40 strains at pH 7.2; procedure, shortened: as §2
Candida albicans [5] = assay: In vitro antifungal activity against 40 strains at pH 7.2,(percent of resistant species at 256 ug/mL)
Procedure, shortened: (§3)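 Broth serial-dilution test in Sabouraud broth at pH 7.2 or 5.8, against 40 fresh clinical C. albicans isolates from hospitalized patients. Inocula were 10³/mL, pre-grown 18 h at 37 °C in Sabouraud dextrose broth. Compound from a DMSO/water stock was twofold-diluted over 0.25–256 µg/mL. Visible growth was read at 24 h, 37 °C.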

Candida [6] = assay: Tested In vitro for antifungal activity against candida Spp (Candida glabrata, Candida krusei) at pH 5.8
Procedure, shortened: (§4)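 Inocula were 10³/mL, pre-grown 18 h at 37 °C. MIC is the lowest concentration with no visible growth versus a blank at 24 h, 37 °C. The mean MIC is ΣMICi over the strain number; MIC50/MIC90 are also reported.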

Candida [7] = assay: Tested In vitro for antifungal activity against candida Spp (Candida glabrata, Candida krusei) at pH 7.2; procedure, shortened: as §4
Candida albicans [8] = assay: Tested In vitro for antifungal activity at pH 5.8
Candida albicans [9] = assay: In vitro antifungal activity against 40 strains at pH 5.8,(percent of resistant species at 256 ug/mL); procedure, shortened: as §3
Candida albicans [10] = assay: In vitro antifungal activity against 40 strains at pH 7.2, (percent of resistant species at 256 ug/mL); procedure, shortened: as §3
Candida [11] = assay: Tested In vitro for antifungal activity against Candida species. at pH 7.2; (percent of resistant species at 256 ug/mL); procedure, shortened: as §1
Candida [12] = assay: Tested in vitro for antifungal activity against Candida species. at pH 5.8; (percent of resistant species at 256 ug/mL); procedure, shortened: as §1
Candida albicans [13] = assay: In vitro antifungal activity against 40 strains of Candida albicans at pH 5.8
Procedure, shortened: (§5)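 Broth serial-dilution MIC against 40 clinical C. albicans isolates from hospitalized patients, grown in Sabouraud broth at pH 7.2 or 5.8. Cells were pre-grown 18 h at 37 °C, inoculated at 10³/mL, and read at 24 h, 37 °C. Doubling dilutions ran 0.25–256 μg/mL from a DMSO/water solution. MIC was the lowest concentration with no visible growth against a DMSO/water blank.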

Candida albicans [14] = assay: In vitro antifungal activity against 40 strains of Candida albicans at pH 5.8; (percent of resistant species at 256 ug/mL); procedure, shortened: as §3
Candida albicans [15] = assay: In vitro antifungal activity against 40 strains of Candida albicans at pH 7.2; (percent of resistant species (R) at 256 ug/mL); procedure, shortened: as §3
Candida albicans [16] = assay: In vitro antifungal activity against 40 strains of Candida albicans at pH 7.2; minimum inhibitory concentration; value ranges from <0.25 to 16; procedure, shortened: as §5
Candida [17] = assay: Tested In vitro for antifungal activity against Candida species. at pH 7.2; (range is from 0.5 to 1)
Procedure, shortened: (§6)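 Liquid serial-dilution MIC against 3 freshly isolated clinical Candida strains (two C. glabrata, one C. krusei) in Sabouraud broth at pH 7.2 or 5.8. Inoculum was 10³/mL after 18 h pre-culture at 37 °C, read at 24 h, 37 °C. Range was 0.25–256 μg/mL. Endpoint was no visible growth versus a DMSO/water blank.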

Candida [18] = assay: Tested in vitro for antifungal activity against Candida species. at pH 5.8; value ranges from <0.25 to 0.25
Procedure, shortened: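 Fresh clinical isolates (two C. glabrata, one C. krusei) were pre-grown 18 h at 37 °C in Sabouraud dextrose broth. Broth double-dilution was run in Sabouraud broth at pH 5.8 or 7.2 over 0.25–256 µg/mL from a DMSO/water stock, with 10³/mL inoculum.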

Candida [19] = assay: Tested In vitro for antifungal activity against Candida species. at pH 7.2; procedure, shortened: as §6
Candida [20] = assay: Tested in vitro for antifungal activity against Candida species. at pH 5.8; procedure, shortened: as §6
Candida albicans [21] = assay: In vitro antifungal activity against 40 strains of Candida albicans at pH 5.8; value ranges from <0.25 to 8; procedure, shortened: as §5
Candida albicans [22] = assay: In vitro antifungal activity against 40 strains of Candida albicans at pH 7.2; procedure, shortened: as §5

Row | SMILES | Resistance (Candida [1]) | Range (Candida albicans [2]) | Resistance (Candida [3]) | MIC (Candida albicans [4]) | MIC50 (Candida albicans [4]) | MIC90 (Candida albicans [4]) | MIC (Candida [6]) | MIC50 (Candida [6]) | MIC90 (Candida [6]) | Range (Candida [6]) | MIC (Candida [7]) | MIC50 (Candida [7]) | MIC90 (Candida [7]) | Range (Candida [7]) | MIC (Candida albicans [8]) | Range (Candida albicans [8]) | Resistance (Candida albicans [9]) | also measured
1 | c1ccc(-c2ccc(C(c3ccccc3)n3ccnc3)cc2)cc1 (stereo not drawn) [BIFONAZOLE] | 0% | 0.5 µg/mL | 0% | 2.44 µg/mL (≈ 7.86 µM) | 2 µg/mL (≈ 6.44 µM) | 4 µg/mL (≈ 12.9 µM) | 4 µg/mL (≈ 12.9 µM) | 4 µg/mL (≈ 12.9 µM) | 32 µg/mL (≈ 103 µM) | 2 µg/mL | 4.16 µg/mL (≈ 13.4 µM) | 4 µg/mL (≈ 12.9 µM) | 8 µg/mL (≈ 25.8 µM) | 0.5 µg/mL | 5.85 µg/mL (≈ 18.8 µM) | 1 µg/mL | 0% | Resistance (Candida albicans [5]): 0%; MIC50 (Candida albicans [8]): 2 µg/mL (≈ 6.44 µM); MIC90 (Candida albicans [8]): 4 µg/mL (≈ 12.9 µM)
2 | CC(=O)N1CCN(c2ccc(OCC3COC(Cn4ccnc4)(c4ccc(Cl)cc4Cl)O3)cc2)CC1 (stereo not drawn) [KETOCONAZOLE] | 0% | 2 µg/mL | 0% | 9.26 µg/mL (≈ 17.4 µM) | 8 µg/mL (≈ 15.1 µM) | 32 µg/mL (≈ 60.2 µM) | 6.53 µg/mL (≈ 12.3 µM) | 32 µg/mL (≈ 60.2 µM) | 128 µg/mL (≈ 241 µM) | <0.25 µg/mL | 8.6 µg/mL (≈ 16.2 µM) | 8 µg/mL (≈ 15.1 µM) | 16 µg/mL (≈ 30.1 µM) | 2 µg/mL | 6.35 µg/mL (≈ 11.9 µM) | <0.25 µg/mL | 0% | Resistance (Candida albicans [10]): 0%
3 | Clc1ccc(COC(Cn2ccnc2)c2ccc(Cl)cc2Cl)c(Cl)c1 (stereo not drawn) [MICONAZOLE] |  |  |  |  |  |  |  |  |  |  |  |  |  |  |  |  |  | Resistance (Candida [11]): 0%; Resistance (Candida [12]): 0%; MIC (Candida albicans [13]): 0.57 µg/mL (≈ 1.37 µM); MIC50 (Candida albicans [13]): 0.5 µg/mL (≈ 1.2 µM); MIC90 (Candida albicans [13]): 2 µg/mL (≈ 4.81 µM); Resistance (Candida albicans [14]): 0%; Resistance (Candida albicans [15]): 0%; Range (Candida albicans [16]): 16 µg/mL; Range (Candida [17]): 1 µg/mL; Range (Candida [18]): <0.25 µg/mL; MIC (Candida [19]): 0.83 µg/mL (≈ 1.99 µM); MIC50 (Candida [19]): 1 µg/mL (≈ 2.4 µM); MIC90 (Candida [19]): 1 µg/mL (≈ 2.4 µM); MIC (Candida [20]): 0.156 µg/mL (≈ 0.375 µM); MIC50 (Candida [20]): 0.5 µg/mL (≈ 1.2 µM); MIC90 (Candida [20]): 8 µg/mL (≈ 19.2 µM); Range (Candida albicans [21]): < 8 µg/mL; MIC (Candida albicans [22]): 1.16 µg/mL (≈ 2.79 µM); MIC50 (Candida albicans [22]): 0.5 µg/mL (≈ 1.2 µM); MIC90 (Candida albicans [22]): 2 µg/mL (≈ 4.81 µM)
